Results from different studies.
Lines come from different studies, so protocols differ.
lecA: PA-I galactophilic lectin (lecA, Pseudomonas aeruginosa, UniProt Q05097)
Chymotrypsinogen A: Chymotrypsinogen A (Bos taurus, UniProt P00766)

`c1cc2c(cc1C1CCCCC1)c1c3n2CCNC3CCC1` (stereo not drawn) has a Ki of 3600 nM (Amine oxidase [flavin-containing] A (Maoa, Rattus norvegicus, UniProt P21396); enzyme activity, inhibitor; pH 7.5).
`OCC(F)(F)F` has a Ki of 980000 nM (ADH1 (Saccharomyces cerevisiae, UniProt P00330, W83R); enzyme activity, inhibitor).
`O=C(CCCCn1cc(CCN2CCN(c3cc4c(cc3F)c(=O)c(C(=O)O)cn4C3CC3)CC2)nn1)Nc1ccc(S[C@@H]2O[C@H](CO)[C@H](O)[C@H](O)[C@H]2O)cc1` gave a Ki of 2700 nM (lecA; ligand displacement, FP).
For `CCCC[C@H](NC(=O)[C@H](CCC(N)=O)NC(=O)[C@H](CO)NC(=O)[C@H](Cc1ccccc1)NC(=O)CCCCCN)C(=O)N[C@@H](CCCBr)B(O)O`, the Ki was 580 nM (Chymotrypsinogen A; enzyme activity, inhibitor, fluorescence).
With `O=C(CCCn1cc(CN2CCN(c3cc4c(cc3F)c(=O)c(C(=O)O)cn4C3CC3)CC2)nn1)Nc1ccc(S[C@@H]2O[C@H](CO)[C@H](O)[C@H](O)[C@H]2O)cc1` the Ki was 3000 nM (lecA; ligand displacement, FP).
With `NC(=O)C1=CN([C@@H]2O[C@H](COP(=O)(O)OP(=O)(O)OC[C@H]3O[C@@H](n4cnc5c(N)ncnc54)[C@H](O)[C@@H]3O)[C@@H](O)[C@H]2O)C=CC1` the Ki was 570000 nM (ADH1 (Saccharomyces cerevisiae, UniProt P00330, W55R); enzyme activity, inhibitor).
`CCCC[C@H](NC(=O)[C@H](CCC(N)=O)NC(=O)[C@H](CO)NC(=O)[C@H](Cc1ccccc1)NC(=O)CCCCCN)C(=O)N[C@@H](Cc1ccccc1)B(O)O` has a Ki of 0.135 nM (Chymotrypsinogen A; enzyme activity, inhibitor, fluorescence).
The Ki of `[N-]=[N+]=NCCCC(=O)Nc1ccc(S[C@@H]2O[C@H](CO)[C@H](O)[C@H](O)[C@H]2O)cc1` is reported as 4010 nM (lecA; ligand displacement, FP).
The Ki of `CCCC[C@H](NC(=O)[C@H](CCC(N)=O)NC(=O)[C@H](CO)NC(=O)[C@H](CO)NC(=O)CCCCCN)C(=O)N[C@@H](CC(C)C)B(O)O` is reported as 138 nM (Chymotrypsinogen A; enzyme activity, inhibitor, fluorescence).
The Ki of `NC(=O)C1=CN([C@@H]2O[C@H](COP(=O)(O)OP(=O)(O)OC[C@H]3O[C@@H](n4cnc5c(N)ncnc54)[C@H](O)[C@@H]3O)[C@@H](O)[C@H]2O)C=CC1` is reported as 12000 nM (ADH1 (Saccharomyces cerevisiae, UniProt P00330, H49E); enzyme activity, inhibitor).
`O=C(Cn1cc(CCN2CCN(c3cc4c(cc3F)c(=O)c(C(=O)O)cn4C3CC3)CC2)nn1)Nc1ccc(S[C@@H]2O[C@H](CO)[C@H](O)[C@H](O)[C@H]2O)cc1` has a Ki of 1480 nM (lecA; ligand displacement, FP).
The Ki of `CCCC[C@H](NC(=O)[C@H](CCC(N)=O)NC(=O)[C@H](CO)NC(=O)[C@H](C)NC(=O)CCCCCN)C(=O)N[C@@H](Cc1ccccc1)B(O)O` is reported as 36.2 nM (Chymotrypsinogen A; enzyme activity, inhibitor, fluorescence).
